Results from ChEMBL document CHEMBL3407394, “Synthesis and in vitro anticancer activity evaluation of novel bioreversible phosphate inositol derivatives” (Eur J Med Chem, 2015).

Key:
A549 [1] = assay: Cytotoxicity against human A549 cells assessed as growth inhibition at 10 ug/ml after 72 hrs by MTT assay; type: functional; settings: A549, 72 h, read-out: GI
Method in brief: (§1)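 Single-concentration screen in A549, HeLa or MDA-MB-231 cells cultured in DMEM, 10% FBS, 1% penicillin/streptomycin. About 1000 cells/well were preincubated 12 h, and compound diluted in DMEM to the final well concentration (0.5% DMSO) for 72 h at 37 °C, 5% CO2. Readout was MTT 4 h, DMSO-solubilized formazan, OD570, with inhibition relative to DMSO vehicle. Cisplatin in 1% NaCl (pH 7) served as positive control.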

HeLa [2] = assay: Cytotoxicity against human HeLa cells assessed as growth inhibition at 10 ug/ml after 72 hrs by MTT assay; type: functional; settings: read-out: GI; method in brief: as §1
MDA-MB-231 [3] = assay: Cytotoxicity against human MDA-MB-231 cells assessed as growth inhibition at 10 ug/ml after 72 hrs by MTT assay; type: functional; settings: MDA-MB-231, 72 h, read-out: GI; method in brief: as §1
[4] = Cytotoxicity against human MCF10A cells assessed as growth inhibition at 10 ug/ml after 72 hrs by MTT assay; type: cell-based, MCF-10A; settings: read-out: GI
Method in brief: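 MCF10A cells in DMEM/F12 plus 5% horse serum, about 1000 per well, were incubated 12 h, then treated at one final well concentration diluted in DMEM (0.5% DMSO) for 72 h, 37 °C, 5% CO2. Viability was by MTT: 4 h in fresh medium, formazan dissolved in DMSO, absorbance at 570 nm, normalized to vehicle controls. Cisplatin in 1% NaCl, pH 7, was the positive control.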

A549 [5] = assay: Cytotoxicity against human A549 cells assessed as growth inhibition after 72 hrs by MTT assay; type: functional, cell-based; settings: A549, 72 h
Method in brief: (§2)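 A549, HeLa and MDA-MB-231 cells were grown in DMEM with 10% FBS and 1% penicillin/streptomycin. About 1000 cells/well were seeded and left 12 h, then exposed to a dilution series in DMSO (final 0.5% DMSO) for 72 h at 37 °C, 5% CO2. MTT in fresh medium was added for 4 h, formazan dissolved in DMSO, and OD570 read. Viability was normalized to vehicle, and IC50 taken by linear regression of concentration-response curves.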

HeLa [6] = assay: Cytotoxicity against human HeLa cells assessed as growth inhibition after 72 hrs by MTT assay; type: functional, cell-based; method in brief: as §2
MDA-MB-231 [7] = assay: Cytotoxicity against human MDA-MB-231 cells assessed as growth inhibition after 72 hrs by MTT assay; type: functional, cell-based; settings: MDA-MB-231, 72 h; method in brief: as §2
[8] = Cytotoxicity against human MCF10A cells assessed as growth inhibition after 72 hrs by MTT assay; type: cell-based; settings: MCF-10A
Method in brief: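 MCF10A non-cancerous cells were maintained in DMEM/F12 with 5% horse serum. About 1000 cells/well were seeded and attached for 12 h, then dosed over a dilution series (DMSO vehicle, final 0.5%) for 72 h at 37 °C, 5% CO2. MTT in fresh medium ran 4 h, formazan was dissolved in DMSO and OD570 measured. Viability was relative to vehicle-treated cells, and IC50 came from linear regression of concentration-response curves.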

Row | SMILES | inhibition of growth at 10 µg/mL (A549 [1]) | inhibition of growth at 10 µg/mL (HeLa [2]) | inhibition of growth at 10 µg/mL (MDA-MB-231 [3]) | inhibition at 72 h, 10 ug/ml [4] | IC50 (A549 [5]) | IC50 (HeLa [6]) | IC50 (MDA-MB-231 [7]) | IC50 [8]
1 | C#CCO[C@@H]1[C@@H](OCc2ccccc2)[C@H](OP(=O)(OCc2ccc(OC(C)=O)cc2)OCc2ccc(OC(C)=O)cc2)[C@H](OP(=O)(OCc2ccc(OC(C)=O)cc2)OCc2ccc(OC(C)=O)cc2)[C@H](OP(=O)(OCc2ccc(OC(C)=O)cc2)OCc2ccc(OC(C)=O)cc2)[C@H]1OCc1ccccc1 | 2.5% | 100% | 88.1% | 15.4% | > 30 µM | 19 µM | > 30 µM | > 30 µM
2 | CC(=O)Oc1ccc(COP(=O)(OCc2ccc(OC(C)=O)cc2)O[C@@H]2[C@@H](OP(=O)(OCc3ccc(OC(C)=O)cc3)OCc3ccc(OC(C)=O)cc3)[C@H](OCc3ccccc3)[C@@H](OCc3ccccc3)[C@H](OCc3ccccc3)[C@@H]2OP(=O)(OCc2ccc(OC(C)=O)cc2)OCc2ccc(OC(C)=O)cc2)cc1 | 34.9% | 68.5% | 52.8% | 55.3% | 3.17 µM | > 20 µM | 3.28 µM | > 20 µM
